Reference: ChEMBL document CHEMBL1126078, “Benzodiazepine receptor affinity and interaction of some N-(indol-3-ylglyoxylyl)amine derivatives” (J Med Chem, 1992)
Activity calls are given as the source filed them. The calls are words filed in the database; no cut-off is given here.

How the values were obtained:
[1] = molecular target: T1, GABA-A receptor; anion channel (Bos taurus) (UniProt P10063+P08220+P20237+P08219+P10064+P22300); experiment: In vitro inhibition of specific binding of [3H]flunitrazepam to benzodiazepine receptor in bovine cerebral cortex membrane at a concentration of 10 uM.; format: cell membranes
Summary of the method: (§1)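 Bovine cortex membranes (sucrose homogenate, 50 000g pellet, frozen and washed to remove endogenous GABA) in 50 mM Tris-HCl pH 7.4; 0.4 mg protein incubated 90 min at 0 °C with 0.2 nM [3H]flunitrazepam, filtered, counted. Nonspecific binding with 10 μM diazepam. Single test concentration 10 μM, or 1 μM where insoluble; mean ± SEM of five determinations.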

[2] = molecular target: GABA-A receptor; anion channel; experiment: (§2) In vitro inhibition of [3H]flunitrazepam binding to GABA-A benzodiazepine receptor of bovine cerebral cortical membranes at 10 uM; design: species or system Bos taurus; summary of the method: as §1
[3] = molecular target: T1, GABA-A receptor; anion channel (Bos taurus); experiment: Relative binding to GABA-A receptor in the presence and absence of GABA (GABA shift), Ki(-GABA)/Ki(+GABA); format: protein-complex assay
Summary of the method: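 Same [3H]flunitrazepam (0.2 nM, 0 °C, 90 min) binding with GABA-depleted washed bovine cortical membranes. IC50 from log-probit analysis of 6–8 concentrations in triplicate, measured with and without 10 μM GABA; Ki by Cheng–Prusoff (Kd 1.8 nM). Ratio = Ki without GABA / Ki with GABA; Ki means ± SEM of three determinations.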

[4] = molecular target: T1, GABA-A receptor; anion channel (Bos taurus); experiment: as §2; summary of the method: as §1
[5] = tested on: Mus musculus; experiment: In vivo ip dose to induce convulsions in mice treated with subconvulsant PTZ (40 mg/kg); format: functional
Summary of the method: (§3)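 Groups of 10 mice given graded doses ip (0.1 mL) suspended in 1% carboxymethylcellulose vehicle, or vehicle alone; PTZ given 30 min later at 80 mg/kg (anticonvulsant test) or 40 mg/kg subconvulsant (proconvulsant test). Proconvulsant value: dose inducing convulsions in 50% of mice. Highest dose tested 250 mg/kg.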

[6] = tested on: Mus musculus; experiment: Anticonvulsant activity in mice on ip dose before 80 mg/kg of PTZ (NE=no effect); format: functional, organism-based; design: dose 80 mg/kg; summary of the method: as §3
[7] = tested on: Mus musculus; experiment: In vivo ip dose to antagonize Diazepam (2.5 mg/kg) anticonvulsant effect in mice treated with 80 mg/kg PTZ; format: functional; conditions: route intraperitoneal
Summary of the method: (§4)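 Groups of 10 mice received diazepam 2.5 mg/kg ip, then 10 min later graded ip doses of compound or vehicle; PTZ 80 mg/kg given 15 min after compound. Value: dose antagonizing diazepam's anticonvulsant effect in 50% of mice. Highest dose tested 250 mg/kg.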

[8] = tested on: Mus musculus; experiment: In vivo ip dose to induce convulsions in mice treated with subconvulsant PTZ (40 mg/kg) (NE=no effect); format: functional, organism-based; summary of the method: as §3
[9] = tested on: Mus musculus; experiment: In vivo ip dose to antagonize Diazepam (2.5 mg/kg) anticonvulsant effect in mice treated with 80 mg/kg PTZ (NE=no effect); format: functional, organism-based; design: dose 80 mg/kg; summary of the method: as §4
[10] = molecular target: T1, GABA-A receptor; anion channel (Bos taurus); experiment: In vitro inhibition of [3H]flunitrazepam binding to GABA-A benzodiazepine receptor of bovine cerebral cortical membranes at 1 uM; summary of the method: as §1

O=C(NCCc1ccccc1)C(=O)c1c[nH]c2ccc(Cl)cc12
inhibition [1]: 25%

COc1cccc(CCNC(=O)C(=O)c2c[nH]c3ccccc23)c1
inhibition [1]: 97% | Ki [2]: 85 nM | Ratio [3]: 1.2

COc1ccc(CCNC(=O)C(=O)c2c[nH]c3ccc(Cl)cc23)cc1OC
inhibition [1]: 94% | Ki [2]: 700 nM | Ratio [3]: 1.3

O=C(NCCc1c[nH]c2ccccc12)C(=O)c1c[nH]c2ccc([N+](=O)[O-])cc12
inhibition [1]: 90% | Ki [2]: 350 nM | Ratio [3]: 0.65

O=C(NCCc1c[nH]c2ccccc12)C(=O)c1c[nH]c2ccccc12
inhibition [1]: 83% | Ki [2]: 1500 nM | Ratio [3]: 1

Cn1cc(C(=O)C(=O)NCCc2ccc(O)c(O)c2)c2ccccc21
inhibition [4]: 17%

CCOC(=O)c1ncn2c1CN(C)C(=O)c1cc(F)ccc1-2 [FLUMAZENIL]
Ki [2]: 0.38 nM | Ratio [3]: 1

O=C(NCCc1ccc(O)cc1)C(=O)c1c[nH]c2ccc(Cl)cc12
inhibition [1]: 83% | Ki [2]: 2200 nM | Ratio [3]: 0.8

O=C(NCCc1c[nH]c2ccccc12)C(=O)c1c[nH]c2ccc(Cl)cc12
inhibition [1]: 70%

O=C(NCCc1ccc(O)cc1)C(=O)c1c[nH]c2ccc(Br)cc12
inhibition [1]: 75% | Ki [2]: 2300 nM | Ratio [3]: 0.8

O=C(NCCc1ccc(Cl)cc1)C(=O)c1c[nH]c2ccc([N+](=O)[O-])cc12
inhibition [1]: 0%

Cn1cc(C(=O)C(=O)NCCc2ccccc2)c2ccccc21
inhibition [1]: 42%

COc1ccc(CCNC(=O)C(=O)c2c[nH]c3ccccc23)cc1OC
inhibition [1]: 96% | Ki [2]: 510 nM | Ratio [3]: 1.3

O=C(NCCc1ccc(O)c(O)c1)C(=O)c1c[nH]c2ccc([N+](=O)[O-])cc12
ED50 [5]: 100 mg/kg | Activity [6]: inactive | ED50 [7]: 75 mg/kg | inhibition [4]: 100% | Ki [2]: 280 nM | Ratio [3]: 0.64

O=C(NCCc1ccccc1)C(=O)c1c[nH]c2ccccc12
ED50 [8]: inactive | ED50 [9]: inactive | Activity [6]: inactive | inhibition [1]: 94% | Ki [2]: 380 nM | Ratio [3]: 1.3

COc1ccc(CCNC(=O)C(=O)c2c[nH]c3ccc([N+](=O)[O-])cc23)cc1OC
Ratio [3]: 1

Cn1cc(C(=O)C(=O)NCCc2ccc(Cl)cc2)c2ccccc21
inhibition [4]: 25%

CN1C(=O)CN=C(c2ccccc2)c2cc(Cl)ccc21 [DIAZEPAM]
Ki [2]: 10 nM | Ratio [3]: 1.7

COc1cccc(CCNC(=O)C(=O)c2c[nH]c3ccc([N+](=O)[O-])cc23)c1
inhibition [1]: 25%

Cn1cc(C(=O)C(=O)NCCc2ccc(O)cc2)c2ccccc21
inhibition [1]: 58%

COc1ccc(CCNC(=O)C(=O)c2cn(C)c3ccccc23)cc1OC
inhibition [1]: 51%

COc1ccc(CCNC(=O)C(=O)c2c[nH]c3ccc([N+](=O)[O-])cc23)cc1
inhibition [1]: 32%

O=C(NCCc1ccc(O)c(O)c1)C(=O)c1c[nH]c2ccccc12
inhibition [4]: 68% | Ki [2]: 4200 nM | Ratio [3]: 0.92

COc1ccc(CCNC(=O)C(=O)c2c[nH]c3ccccc23)cc1
ED50 [8]: inactive | ED50 [9]: inactive | Activity [6]: inactive | inhibition [1]: 97% | Ki [2]: 90 nM | Ratio [3]: 1.3

O=C(NCCc1ccc(O)c(O)c1)C(=O)c1c[nH]c2ccc(Cl)cc12
inhibition [4]: 90% | Ki [2]: 1000 nM | Ratio [3]: 0.52

O=C(NCCc1ccc(Cl)cc1)C(=O)c1c[nH]c2ccccc12
Ki [2]: 340 nM | Ratio [3]: 1.2

COc1ccc(CCNC(=O)C(=O)c2cn(C)c3ccccc23)cc1
inhibition [1]: 67%

O=C(NCCc1ccc(Cl)cc1)C(=O)c1c[nH]c2ccc(Cl)cc12
inhibition [1]: 4%

O=C(NCCc1ccccc1)C(=O)c1c[nH]c2ccc([N+](=O)[O-])cc12
inhibition [10]: 39%

O=C(NCCc1c[nH]c2ccccc12)C(=O)c1c[nH]c2ccc(Br)cc12
inhibition [1]: 62%

O=C(NCCc1ccc(O)cc1)C(=O)c1c[nH]c2ccc([N+](=O)[O-])cc12
ED50 [5]: 75 mg/kg | Activity [6]: inactive | ED50 [7]: 50 mg/kg | inhibition [1]: 100% | Ki [2]: 350 nM | Ratio [3]: 0.7

O=C(NCCc1ccc(O)cc1)C(=O)c1c[nH]c2ccccc12
inhibition [1]: 82% | Ki [2]: 2400 nM | Ratio [3]: 0.7

Cn1cc(C(=O)C(=O)NCCc2c[nH]c3ccccc23)c2ccccc21
inhibition [1]: 39%

O=C(NCCc1ccc(O)c(O)c1)C(=O)c1c[nH]c2ccc(Br)cc12
inhibition [4]: 85% | Ki [2]: 1200 nM | Ratio [3]: 0.7
